ChEMBL document CHEMBL1157589, “Antifungal 3,5-disubstituted furanones: From 5-acyloxymethyl to 5-alkylidene derivatives” (Bioorg Med Chem, 2010)
Values after ≈ are worked out from the molar mass of the structure shown.

Tests used:
[1] = test system: Candida albicans; test: Antifungal activity against Candida albicans ATCC 44859 after 48 hrs by microdilution method; format: functional; settings: ATCC 44859, 48 h
How it was run: (§1)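 Yeasts held on Sabouraud dextrose agar. MIC by NCCLS M27-A broth microdilution in RPMI 1640 with L-glutamine, buffered with 0.165 M MOPS to pH 7.0. Compounds in DMSO (≤2% final), twofold dilutions 500–0.48. Final inoculum 5 × 10³ ± 0.2 cfu mL⁻¹. Incubated at 35 °C; absorbance at 540 nm read at 24 and 48 h. MIC is 80% growth inhibition versus control; run twice in duplicate.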

[2] = test system: Candida albicans; test: Antifungal activity against Candida albicans ATCC 90028 after 24 hrs by microdilution method; format: functional; settings: ATCC 90028, 24 h; how it was run: as §1
[3] = test system: Candida albicans; test: Antifungal activity against Candida albicans ATCC 90028 after 48 hrs by microdilution method; format: functional; settings: ATCC 90028, 48 h; how it was run: as §1
[4] = test system: Candida parapsilosis; test: Antifungal activity against Candida parapsilosis ATCC 22019 after 24 hrs by microdilution method; format: functional; settings: Lodderomyces parapsilosis, ATCC 22019, 24 h; how it was run: as §1
[5] = test system: Candida parapsilosis; test: Antifungal activity against Candida parapsilosis ATCC 22019 after 48 hrs by microdilution method; format: functional; settings: Lodderomyces parapsilosis, ATCC 22019, 48 h; how it was run: as §1
[6] = test system: Pichia kudriavzevii; test: Antifungal activity against Candida krusei ATCC 6258 after 24 hrs by microdilution method; format: functional; settings: ATCC 6258, 24 h; how it was run: as §1
[7] = test system: Pichia kudriavzevii; test: Antifungal activity against Candida krusei ATCC 6258 after 48 hrs by microdilution method; format: functional; settings: ATCC 6258, 48 h; how it was run: as §1
[8] = test system: Pichia kudriavzevii; test: Antifungal activity against Candida krusei E28 after 24 hrs by microdilution method; format: functional; settings: E28, 24 h; how it was run: as §1
[9] = test system: Pichia kudriavzevii; test: Antifungal activity against Candida krusei E28 after 48 hrs by microdilution method; format: functional; settings: E28, 48 h; how it was run: as §1
[10] = test system: Candida tropicalis; test: Antifungal activity against Candida tropicalis 156 after 24 hrs by microdilution method; format: functional; settings: Candida tropicalis, 156, 24 h; how it was run: as §1
[11] = test system: Candida tropicalis; test: Antifungal activity against Candida tropicalis 156 after 48 hrs by microdilution method; format: functional; settings: Candida tropicalis, 156, 48 h; how it was run: as §1
[12] = test system: Nakaseomyces glabratus; test: Antifungal activity against Candida glabrata 20/I after 24 hrs by microdilution method; format: functional; how it was run: as §1
[13] = test system: Nakaseomyces glabratus; test: Antifungal activity against Candida glabrata 20/I after 48 hrs by microdilution method; format: functional; how it was run: as §1
[14] = test system: Clavispora lusitaniae; test: Antifungal activity against Candida lusitaniae 2446/I after 24 hrs by microdilution method; format: functional; how it was run: as §1
[15] = test system: Clavispora lusitaniae; test: Antifungal activity against Candida lusitaniae 2446/I after 48 hrs by microdilution method; format: functional; how it was run: as §1
[16] = test system: Trichosporon beigelii; test: Antifungal activity against Trichosporon beigelii 1188 after 24 hrs by microdilution method; format: functional; settings: Trichosporon beigelii, 1188, 24 h; how it was run: as §1
[17] = test system: Trichosporon beigelii; test: Antifungal activity against Trichosporon beigelii 1188 after 48 hrs by microdilution method; format: functional; settings: Trichosporon beigelii, 1188, 48 h; how it was run: as §1
[18] = test system: Aspergillus fumigatus; test: Antifungal activity against Aspergillus fumigatus 231 after 24 hrs by microdilution method; format: functional; settings: Aspergillus fumigatus, 231, 24 h
How it was run: (§2)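 Filamentous strains held on Sabouraud dextrose agar. NCCLS M27-A broth microdilution in RPMI 1640 with L-glutamine and 0.165 M MOPS, pH 7.0. DMSO diluent ≤2% final; twofold dilutions 500–0.48. Inoculum 5 × 10³ ± 0.2 cfu mL⁻¹ final.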

[19] = test system: Aspergillus fumigatus; test: Antifungal activity against Aspergillus fumigatus 231 after 48 hrs by microdilution method; format: functional; settings: Aspergillus fumigatus, 231, 48 h; how it was run: as §2
[20] = test system: Lichtheimia corymbifera; test: Antifungal activity against Absidia corymbifera 272 after 24 hrs by microdilution method; format: functional; settings: Lichtheimia corymbifera, 272, 24 h; how it was run: as §2
[21] = test system: Lichtheimia corymbifera; test: Antifungal activity against Absidia corymbifera 272 after 48 hrs by microdilution method; format: functional; settings: Lichtheimia corymbifera, 272, 48 h; how it was run: as §2
[22] = test system: Trichophyton mentagrophytes; test: Antifungal activity against Trichophyton mentagrophytes 445 after 72 hrs by microdilution method; format: functional; settings: Trichophyton mentagrophytes, 445, 72 h
How it was run: (§3)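 Dermatophyte held on Sabouraud dextrose agar. M27-A microdilution in MOPS-buffered (0.165 M, pH 7.0) RPMI 1640 with L-glutamine. DMSO ≤2% final; twofold dilutions 500–0.48. Inoculum 5 × 10³ ± 0.2 cfu mL⁻¹ final. Incubated at 35 °C; MIC read visually at 72 and 120 h as 80% inhibition of control growth; determined twice in duplicate.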

[23] = test system: Trichophyton mentagrophytes; test: Antifungal activity against Trichophyton mentagrophytes 445 after 120 hrs by microdilution method; format: functional; settings: Trichophyton mentagrophytes, 445, 120 h; how it was run: as §3
[24] = test system: L1210; test: Cytostatic activity against mouse L1210 cells after 72 hrs by XTT assay; format: functional, cell-based
How it was run: (§4)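 Leukemia cells (L1210 ATCC CCL 219, CCRF-CEM ATCC CCL 119, HL-60 ATCC CCL 240) grown in 24-well plates in RPMI 1640 with fetal calf serum. Growth assessed 72 h after drug addition. Viability measured by XTT spectrophotometric assay; potency given as IC50.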

[25] = test system: HL-60; test: Cytostatic activity against human HL60 cells after 72 hrs by XTT assay; format: functional, cell-based; settings: hl-60; how it was run: as §4
[26] = test system: CCRF-CEM; test: Cytostatic activity against human CCRF-CEM cells after 72 hrs by XTT assay; format: functional, cell-based; how it was run: as §4
[27] = test system: Candida albicans; test: Antifungal activity against Candida albicans ATCC 44859 after 24 hrs by microdilution method; format: functional; settings: ATCC 44859, 24 h; how it was run: as §1
[28] = test system: HeLa S3; test: Cytostatic activity against human HeLaS3 cells after 48 hrs by XTT assay
[29] = Mus musculus, L1210, 72 h, read-out: IC50
[30] = Homo sapiens, CCRF-CEM, 72 h, read-out: IC50
[31] = Homo sapiens, HeLa S3, 48 h, read-out: IC50

MIC80 [1] | MIC80 [2] | MIC80 [3] | MIC80 [4] | MIC80 [5] | MIC80 [6] | MIC80 [7] | MIC80 [8] | MIC80 [9] | MIC80 [10] | MIC80 [11] | MIC80 [12] | MIC80 [13] | MIC80 [14] | MIC80 [15] | MIC80 [16] | MIC80 [17] | MIC80 [18] | MIC80 [19] | MIC80 [20] | Compound | further results
> 125 µM | > 125 µM | > 125 µM | > 125 µM | > 125 µM | > 125 µM | > 125 µM | > 125 µM | > 125 µM | > 125 µM | > 125 µM | > 125 µM | > 125 µM | > 125 µM | > 125 µM | > 125 µM | > 125 µM | > 125 µM | > 125 µM | > 125 µM | COC(=O)/C=C1\C=C(c2ccc(Br)cc2)C(=O)O1 | MIC80 [21]: > 125 µM; MIC80 [22]: > 125 µM; MIC80 [23]: > 125 µM; IC50 ([24]; l1210): Not Active; IC50 [25]: Not Active; IC50 ([26]; ccrf-cem): Not Active; MIC80 [27]: > 125 µM; IC50 ([28]; hela s3): Not Active
> 500 µM | > 500 µM | > 500 µM | > 500 µM | > 500 µM | > 500 µM | > 500 µM | > 500 µM | > 500 µM | > 500 µM | > 500 µM | > 500 µM | > 500 µM | > 500 µM | > 500 µM | > 500 µM | > 500 µM | > 500 µM | > 500 µM | > 500 µM | C/C=C1/C=C(c2ccc(Br)cc2)C(=O)O1 | MIC80 [21]: > 500 µM; MIC80 [22]: 31.2 µM (≈ 8.28 µg/mL); MIC80 [23]: 31.2 µM (≈ 8.28 µg/mL); IC50 ([24]; l1210): Not Active; IC50 [25]: Not Active; IC50 ([26]; ccrf-cem): Not Active; MIC80 [27]: 250 µM (≈ 66.3 µg/mL); IC50 ([28]; hela s3): Not Active
1.95 µM (≈ 0.759 µg/mL) | 3.9 µM (≈ 1.52 µg/mL) | 15.6 µM (≈ 6.08 µg/mL) | 15.6 µM (≈ 6.08 µg/mL) | 15.6 µM (≈ 6.08 µg/mL) | 15.6 µM (≈ 6.08 µg/mL) | 15.6 µM (≈ 6.08 µg/mL) | 15.6 µM (≈ 6.08 µg/mL) | 15.6 µM (≈ 6.08 µg/mL) | 7.81 µM (≈ 3.04 µg/mL) | 7.81 µM (≈ 3.04 µg/mL) | 1.95 µM (≈ 0.759 µg/mL) | 1.95 µM (≈ 0.759 µg/mL) | 7.81 µM (≈ 3.04 µg/mL) | 7.81 µM (≈ 3.04 µg/mL) | 15.6 µM (≈ 6.08 µg/mL) | 15.6 µM (≈ 6.08 µg/mL) | 1.95 µM (≈ 0.759 µg/mL) | 7.81 µM (≈ 3.04 µg/mL) | 62.5 µM (≈ 24.3 µg/mL) | O=C1OC(COc2cccc(C(=O)O)c2)C=C1c1ccc(Br)cc1 (configuration not stated) | MIC80 [21]: 62.5 µM (≈ 24.3 µg/mL); MIC80 [22]: 0.97 µM (≈ 0.378 µg/mL); MIC80 [23]: 1.95 µM (≈ 0.759 µg/mL); IC50 [24, 29]: 7420 nM; IC50 [25]: Not Active; IC50 [26, 30]: 1640 nM; MIC80 [27]: 0.97 µM (≈ 0.378 µg/mL); IC50 [28, 31]: 1440 nM
7.81 µM (≈ 2.2 µg/mL) | 7.81 µM (≈ 2.2 µg/mL) | 15.6 µM (≈ 4.39 µg/mL) | 31.2 µM (≈ 8.78 µg/mL) | 62.5 µM (≈ 17.6 µg/mL) | 15.6 µM (≈ 4.39 µg/mL) | 31.2 µM (≈ 8.78 µg/mL) | 31.2 µM (≈ 8.78 µg/mL) | 62.5 µM (≈ 17.6 µg/mL) | 15.6 µM (≈ 4.39 µg/mL) | 31.2 µM (≈ 8.78 µg/mL) | 15.6 µM (≈ 4.39 µg/mL) | 62.5 µM (≈ 17.6 µg/mL) | 7.81 µM (≈ 2.2 µg/mL) | 15.6 µM (≈ 4.39 µg/mL) | 31.2 µM (≈ 8.78 µg/mL) | 62.5 µM (≈ 17.6 µg/mL) | 7.81 µM (≈ 2.2 µg/mL) | 15.6 µM (≈ 4.39 µg/mL) | 15.6 µM (≈ 4.39 µg/mL) | O=C1O/C(=C\CO)C=C1c1ccc(Br)cc1 | MIC80 [21]: 15.6 µM (≈ 4.39 µg/mL); MIC80 [22]: 7.81 µM (≈ 2.2 µg/mL); MIC80 [23]: 7.81 µM (≈ 2.2 µg/mL); IC50 [24, 29]: 7710 nM; IC50 [25]: Not Active; IC50 [26, 30]: 2070 nM; MIC80 [27]: 1.95 µM (≈ 0.548 µg/mL); IC50 [28, 31]: 3060 nM
